Many of the other results were omitted from the sample, so hits are more common in it than they were.
IDH1 mut inh = inhibitors of IDH1 R132H reductase, primary screen, biochemical, plate reader, single point; Isocitrate dehydrogenase [NADP] cytoplasmic (Homo sapiens), O75874; diaphorase/resazurin fluorescence, 60 min; inhibition, % at 10 µM; 0.18% of 70,000 active; AID 624101, 2012; in the data active means inhibition above about 34%; inconclusive means no clear call, values can overlap the other calls; inactive means below about 11%;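 further: 0% = DMSO and 100% = no enzyme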
Target sequence (O75874 whole entry R132H): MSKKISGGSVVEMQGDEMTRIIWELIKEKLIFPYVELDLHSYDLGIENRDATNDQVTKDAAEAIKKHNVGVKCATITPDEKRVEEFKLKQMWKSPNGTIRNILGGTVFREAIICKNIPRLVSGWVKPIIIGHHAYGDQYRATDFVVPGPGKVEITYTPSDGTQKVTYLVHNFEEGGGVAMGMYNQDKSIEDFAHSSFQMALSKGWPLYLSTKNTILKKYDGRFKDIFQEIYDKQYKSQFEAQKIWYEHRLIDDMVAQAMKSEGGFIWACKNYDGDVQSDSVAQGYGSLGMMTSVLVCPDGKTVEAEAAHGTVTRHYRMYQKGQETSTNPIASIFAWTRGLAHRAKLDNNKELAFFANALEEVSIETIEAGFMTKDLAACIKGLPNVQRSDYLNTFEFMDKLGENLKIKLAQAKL
KDM4C inh = inhibitors of GASC-1 (KDM4C) histone demethylase, primary screen, biochemical, single concentration HTS. 0.15% of 96,000 active. GST-KDM4C 2-372, H3K9me3 peptide, LANCE TR-FRET. inhibition, % at 12.5 µM. Lysine-specific demethylase 4C (Homo sapiens), Q9H3R0;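 active means mean replicate inhibition above about 25%, with at least 55% of replicates also reaching it, limit read from the data, passing the limit was not always enough; inconclusive means only one of those two conditions met; inactive means neither condition met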
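Material: N-terminal GST-fused human GASC-1 (KDM4C) fragment, residues 2-372. Input: 10 nM enzyme. Incubation: enzyme reaction 30 min, then detection 60 min, both room temperature. Doses: one test concentration per compound. Read-out basis: inhibition from TR-FRET ratio decrease. Detection: LANCE TR-FRET, excitation 340 nm, emissions 618 and 671 nm.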
T cruzi growth-1 = T. cruzi intracellular proliferation inhibitors, primary screen, cell-based, beta-gal Tulahuen parasites, NIH3T3 host, luminescence. T. cruzi beta-gal in NIH3T3, GalScreen luminescence, 90 h. inhibition, % at 8.34 µM. 5.9% of 77,000 active;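 active means mean inhibition above about 93%, with at least 55% of replicates each passing it, limit read from the data, passing the limit was not always enough; inconclusive means only one of those two conditions holds; inactive means neither condition holds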
T cruzi growth-2 = T. cruzi intracellular proliferation inhibitors, confirmation, cell-based, NIH3T3 host, beta-gal parasite, luminescence, cherry-pick; inhibition, % at 8.35 µM; T. cruzi beta-gal in NIH3T3, GalScreen luminescence, 90 h; shares compounds with T cruzi growth-1; 72% of 5,600 active;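 active means mean replicate inhibition above about 95% and at least 55% of replicates individually reaching it, limit read from the data; inconclusive means only one of the two criteria is met; inactive means neither criterion is met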
T cruzi growth-3 = inhibitors of intracellular T. cruzi replication, confirmation, NIH3T3 host cells, beta-gal parasites, cherry-pick, set 2. shares compounds with T cruzi growth-1. T. cruzi beta-gal in NIH3T3, GalScreen luminescence, 90 h. inhibition, % at 2.09 µM. 21% of 5,600 active;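 active means mean inhibition above about 95%, with at least 55% of replicates also reaching it, limit read from the data; inconclusive means meets just one of the two conditions; inactive means meets neither condition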;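 further: plate controls were neutral control median for no effect and positive control median for full effect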
3T3 cytotox = cytotoxicity in mouse NIH/3T3 fibroblasts, confirmation, cytotoxicity control for T. cruzi proliferation inhibitor project, cell-based, cherry-pick, single point | shares compounds with T cruzi growth-1 | NIH/3T3 viability, CellTiter-Glo ATP luminescence, 90 h | cytotoxicity (signal decrease), % at 8.35 µM | 14% of 5,600 active;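 active means mean signal decrease across replicates above about 35% based on untreated-well scatter, with enough replicates individually passing, limit read from the data; inconclusive means no rule stated though some were filed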;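 further: 0% = median of neutral control wells and 100% = median of positive control wells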
3T3 cytotox 2 = NIH/3T3 fibroblast cytotoxicity, confirmation, cytotoxicity control, cell-based, cherry-pick, single point, set 2 | NIH/3T3 viability, CellTiter-Glo ATP luminescence, 90 h | shares compounds with T cruzi growth-1 | 56% of 5,600 active | inhibition, % at 24.9 µM | AID 651744, 2012;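 active means mean loss of cell viability signal at or above a set limit, and enough replicates individually reaching it; inconclusive means meets only the mean limit or only the replicate share; inactive means meets neither condition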;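 further: 0% = median of neutral control wells and 100% = median of positive control wells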
Starred values were filed as active, the others as inactive.

For Cc1ccc(-c2ccc3c(c2)O[C@@H](CN(C)Cc2ccncc2)[C@H](C)CN([C@H](C)CO)S3(=O)=O)cc1 the results were IDH1 mut inh 0, KDM4C inh -1, T cruzi growth-1 123*, T cruzi growth-2 88, T cruzi growth-3 100*, 3T3 cytotox 98* and 3T3 cytotox 2 106*.
For CNC[C@@H]1Oc2ccc(NS(=O)(=O)c3cccs3)cc2CC(=O)N([C@H](C)CO)C[C@@H]1C the results were IDH1 mut inh 2, KDM4C inh 1 and T cruzi growth-1 17.
For Cc1ccc(S(=O)(=O)N2CC[C@H]3[C@@H](CO)N(C)c4ccc(-c5ccccc5F)cc4[C@H]32)cc1 the results were KDM4C inh 0 and T cruzi growth-1 92.
CN1c2ccc(-c3ccccc3F)cc2[C@@H]2[C@@H](CCN2S(=O)(=O)c2ccccc2F)[C@@H]1CO was read as KDM4C inh 0, T cruzi growth-1 116*, T cruzi growth-2 100*, T cruzi growth-3 64, 3T3 cytotox inconclusive and 3T3 cytotox 2 41*.
CN1c2ccc(-c3ccccc3F)cc2[C@H]2[C@H](CCN2S(=O)(=O)c2ccccc2F)[C@@H]1CO was read as KDM4C inh 0 and T cruzi growth-1 93.
CN1c2ccc(-c3ccccc3F)cc2[C@H]2[C@H](CCN2S(=O)(=O)c2ccc(F)cc2)[C@@H]1CO was read as KDM4C inh 7, T cruzi growth-1 113*, T cruzi growth-2 99*, T cruzi growth-3 98*, 3T3 cytotox 19 and 3T3 cytotox 2 80*.
For COc1cccc(S(=O)(=O)N2C[C@@H](O)COC[C@H]3O[C@H](CC(=O)N4CCN(c5ccccc5)CC4)CC[C@@H]32)c1 the results were KDM4C inh -1 and T cruzi growth-1 16.
`COc1ccccc1S(=O)(=O)N[C@H]1CC[C@H](CCNC(=O)C2CCOCC2)O[C@H]1CO` gave IDH1 mut inh 0, KDM4C inh 1 and T cruzi growth-1 -43.
C[C@H]1CN([C@@H](C)CO)S(=O)(=O)c2ccc(-c3ccc(C(=O)N(C)C)cc3)cc2O[C@@H]1CN(C)C(=O)Cc1ccccn1 was read as IDH1 mut inh -3, KDM4C inh 0 and T cruzi growth-1 29.
For C[C@@H]1CCCCO[C@H](CN(C)S(=O)(=O)c2ccc(Cl)cc2)[C@@H](C)CN([C@H](C)CO)C(=O)c2cc(NC(=O)Nc3ccc(C(F)(F)F)cc3)ccc2O1 the results were IDH1 mut inh 0, KDM4C inh -1, T cruzi growth-1 112*, T cruzi growth-2 102*, T cruzi growth-3 108*, 3T3 cytotox 17 and 3T3 cytotox 2 31*.
`C[C@@H]1CCCCO[C@@H](CN(C)S(=O)(=O)c2ccc(Cl)cc2)[C@@H](C)CN([C@H](C)CO)C(=O)c2cc(NC(=O)Nc3ccc(C(F)(F)F)cc3)ccc2O1` gave KDM4C inh -3 and T cruzi growth-1 87.
For C[C@@H]1CN([C@H](C)CO)C(=O)c2cc(NC(=O)Nc3ccc(C(F)(F)F)cc3)ccc2O[C@@H](C)CCCCO[C@@H]1CN(C)S(=O)(=O)c1ccc(Cl)cc1 the results were IDH1 mut inh 5, KDM4C inh -4, T cruzi growth-1 103*, T cruzi growth-2 106*, T cruzi growth-3 80, 3T3 cytotox 2 and 3T3 cytotox 2 -6.
`C[C@@H]1CN([C@@H](C)CO)C(=O)c2cc(NC(=O)Nc3ccc(C(F)(F)F)cc3)ccc2O[C@@H](C)CCCCO[C@H]1CN(C)S(=O)(=O)c1ccc(Cl)cc1` gave IDH1 mut inh 0, KDM4C inh 1, T cruzi growth-1 103*, T cruzi growth-2 110*, T cruzi growth-3 109*, 3T3 cytotox -15 and 3T3 cytotox 2 15.
`C[C@@H]1CCCCO[C@@H](CN(C)S(=O)(=O)c2ccc(Cl)cc2)[C@H](C)CN([C@H](C)CO)C(=O)c2cc(NC(=O)Nc3ccc(C(F)(F)F)cc3)ccc2O1` gave KDM4C inh 2 and T cruzi growth-1 70.
`C[C@H]1CCCCO[C@H](CN(C)S(=O)(=O)c2ccc(Cl)cc2)[C@@H](C)CN([C@@H](C)CO)C(=O)c2cc(NC(=O)Nc3ccc(C(F)(F)F)cc3)ccc2O1` gave IDH1 mut inh 0, KDM4C inh -5 and T cruzi growth-1 75.
`O=C(C[C@H]1C[C@H]2c3cc(NC(=O)Nc4ccccc4F)ccc3O[C@H]2[C@@H](CO)O1)NCc1ccc(Oc2ccccc2)cc1` gave IDH1 mut inh 0, KDM4C inh 1 and T cruzi growth-1 1.
`C[C@@H]1CN([C@@H](C)CO)C(=O)c2cc(NC(=O)Nc3ccc(C(F)(F)F)cc3)ccc2O[C@H]1CN(C)S(=O)(=O)c1cn(C)cn1` gave KDM4C inh 2 and T cruzi growth-1 7.
Screening COCC(=O)N1C[C@H]2[C@@H](c3ccccc31)[C@@H](CO)N2C(=O)C1CCCC1 returned KDM4C inh 0 and T cruzi growth-1 24.
Screening Cc1nc(C)c(Oc2ccc(Cl)cc2Cl)c(N2CCCCC2)n1 returned IDH1 mut inh -1.
`COc1ccc(C#Cc2ccc([C@H]3[C@H](CO)N4CCCCN(C(=O)Nc5cccc(F)c5)C[C@@H]34)cc2)cc1` gave T cruzi growth-1 72.
COc1ccc(C#Cc2ccc([C@H]3[C@H]4CN(C(=O)Nc5cccc(F)c5)CCCCN4[C@H]3CO)cc2)cc1 was read as KDM4C inh -2, T cruzi growth-1 113*, T cruzi growth-2 104*, T cruzi growth-3 85, 3T3 cytotox 1 and 3T3 cytotox 2 15.
COc1ccc(C#Cc2ccc([C@@H]3[C@@H](CO)N4CCCCN(C(=O)Nc5ccccc5F)C[C@H]34)cc2)cc1 was read as KDM4C inh -2 and T cruzi growth-1 103.
Screening COc1ccc(C#Cc2ccc([C@H]3[C@@H](CO)N4CCCCN(C(=O)Nc5ccc(F)cc5)C[C@@H]34)cc2)cc1 returned KDM4C inh -3, T cruzi growth-1 107*, T cruzi growth-2 104*, T cruzi growth-3 104*, 3T3 cytotox 14 and 3T3 cytotox 2 24.

Screens from PubChem BioAssay.
